Measurements collected from several papers.
Each line is one published result; the experiments were not run side by side.
Target: Rho-associated protein kinase 1 (ROCK1, Homo sapiens, UniProt Q13464)

Structure (SMILES)	read-out	mode	technique	concentration	quantity	value
O=C1NC(=O)c2cc(Nc3ccc(F)cc3)c(Nc3ccc(F)cc3)cc21	cell-free assay	–	–	0.5 µM	remaining signal	96.7%
CCN(CC)CCNC(=O)c1c(C)[nH]c(/C=C2\C(=O)Nc3ccc(F)cc32)c1C	enzyme activity	inhibitor	–	10 µM	inhibition	26%
CC/C(=N\NC(=O)C(C)Nc1ccccc1)c1ccc(O)c(C)c1O (stereo not drawn)	enzyme activity	inhibitor	–	0.1 µM	inhibition	18.5%
COc1cc2ncnc(Nc3ccc(Oc4ccccc4)c(C)c3C)c2cc1OC	enzyme activity	inhibitor	–	1 µM	inhibition	-12%
CNC(=O)c1cc(Oc2ccc(NC(=O)Nc3ccc(Cl)c(C(F)(F)F)c3)cc2)ccn1	enzyme activity	inhibitor	–	0.3 µM	inhibition	0%
CC(C)c1ccc(NC(=O)c2cccs2)c(-c2nc3ccccc3[nH]c2=O)c1	enzyme activity	inhibitor	–	1 µM	activity vs control	122%
Cc1sc(C(=O)NC2COC2)cc1-n1cc(NC(=O)Nc2c(F)cccc2Cl)cn1	enzyme activity	inhibitor	–	10 µM	remaining activity	96.8%
O=c1nc(-c2ccccn2)sc2ccccc12	binding	–	competition with immobilised ligand	1 µM	remaining binding	100%
CCCS(=O)(=O)Nc1ccc(F)c(C(=O)c2c[nH]c3ncc(-c4ccc(Cl)cc4)cc23)c1F	enzyme activity	inhibitor	–	1 µM	inhibition	< 10%
Cc1ccc(Nc2nccc(N(C)c3ccc4c(C)n(C)nc4c3)n2)cc1S(N)(=O)=O	enzyme activity	inhibitor	–	0.3 µM	inhibition	-1%
CCCOc1ccc(OC)c(F)c1C(=O)c1ccc(C(=O)N[C@@H]2CNC[C@H]2NC(=O)c2ccc3[nH]ncc3c2)cc1	enzyme activity	inhibitor	–	10 µM	remaining activity	8%
CC(=O)N1CCC(c2ccc(C(=O)NC(=N)N)cc2C(F)(F)F)CC1	cell-free assay	–	competition with immobilised ligand	1 µM	remaining binding	87%
CC(C)(C)c1nc2c(s1)c1nc(N)ncc1c1ccc(NS(=O)(=O)c3c(F)cccc3F)c(F)c12	enzyme activity	inhibitor	radiometric	1 µM	remaining activity	98%
C[C@@H](c1cccc(C#N)c1)n1cc(Cl)cc(C(N)=O)c1=N	cell-free assay	–	competition with immobilised ligand	1 µM	remaining binding	71%
O=S(=O)(c1cccc2cnccc12)N1CCCNCC1	cell-free assay	–	–	0.5 µM	remaining signal	60.2%
CCS(=O)(=O)c1cc2cc(C[C@](O)(CC(C)(C)c3ccc(F)cc3C(N)=O)C(F)(F)F)[nH]c2cn1	cell-free assay	–	competition with immobilised ligand	1 µM	remaining binding	84%
CN(C)C1CCN(CC#Cc2nn(C3CCCC3)c3nc(NCc4ccccc4)ncc23)C1 (stereo not drawn)	enzyme activity	inhibitor	FRET	0.1 µM	inhibition	-5%
CN(C)CC#Cc1ccc(OCCCc2sc(N3CCc4cccc(C(=O)Nc5nc6ccccc6s5)c4C3)nc2C(=O)O)c(F)c1	cell-free assay	–	competition with immobilised ligand	1 µM	remaining binding	100%
COc1cccc2c(NCc3ccccc3)nc(-n3c(N)nc4ccccc43)nc12	target engagement in cells	inhibitor	chemoproteomics	20 mM	inhibition	2.2%
C=CC(=O)Nc1cc(Nc2nccc(Nc3cc(Cl)c(F)cc3C(C)(C)O)n2)c(OC)cc1N1CC[C@@H](N(C)C)C1	enzyme activity	inhibitor	–	1 µM	inhibition	0%
CSc1nc(C)c(-c2ccnc(Nc3ccc(N4CCOCC4)cc3)c2)[nH]1	enzyme activity	inhibitor	–	10 µM	inhibition	-4.2%
O=C1NC(c2ccccn2)Sc2ccccc21 (stereo not drawn)	cell-free assay	–	competition with immobilised ligand	1 µM	remaining binding	82%
CC(C)(O)[C@H]1CC[C@H](Nc2ccc3ncc(-c4cccc(C(F)(F)F)c4)n3n2)CC1	enzyme activity	inhibitor	–	1 µM	remaining activity	94%
Cc1nc(N2CC[C@@H](O)C2)ncc1-c1cc(C(F)(F)F)cc2[nH]ncc12	binding	–	competition with immobilised ligand	1 µM	remaining binding	91%
CCCCNc1ncc2c(-c3ccc(F)cc3)nn(C[C@H]3CC[C@H](N)CC3)c2n1	target engagement in cells	inhibitor	chemoproteomics	20 mM	inhibition	54.3%
Cn1cncc1C1=CN(c2ncnc3[nH]cnc23)CCS1	enzyme activity	inhibitor	radiometric	50 nM	inhibition	27%
C[C@@H]1CN(c2cc(-c3nn(C)c4ccc(OC5(C)CC5)cc34)ncn2)C[C@H](C)O1	cell-free assay	–	competition with immobilised ligand	1 µM	remaining binding	100%
CN1CC(Oc2cnc(C#N)cc2-c2ccn3nc(NC(=O)C4CC4)cc3c2)C1	enzyme activity	inhibitor	–	1 µM	inhibition	0%
O=C1Nc2ccc(Cl)cc2C1=Cc1cc(Cl)c(O)c(Cl)c1	cell-free assay	–	–	0.5 µM	remaining signal	93.2%
Cc1cc(NC(=O)c2cccc3cc(-c4cccc5[nH]nc(N)c45)ccc23)ccc1F	enzyme activity	inhibitor	–	0.1 µM	activity vs control	110%
